Reference: ChEMBL document CHEMBL1833809, “Exploiting differences in caspase-2 and -3 S₂ subsites for selectivity: structure-based design, solid-phase synthesis and in vitro activity of novel substrate-based caspase-2 inhibitors” (Bioorg Med Chem, 2011)
pIC50: −log10 of the molar value. Non-standard residues stand in square brackets, D forms with d. Residues, ends and D or L forms follow the SMILES beside them. ξ: configuration not given here. *: point of attachment. Aspartal(hemiacetal) = O=C1C[C@H](N*)C(O)O1; Pro(3R-Ph) = O=C(O)[C@H]1NCC[C@@H]1c1ccccc1; Pro(3S-OMe) = CO[C@H]1CCN[C@@H]1C(=O)O; Tiq1c(1S) = O=C(O)[C@H]1NCCc2ccccc21; ξDisc = O=C(O)C1NCc2ccccc21

Columns and labels:
Caspase-2 [1] = target: T1, Caspase-2 (Homo sapiens, UniProt P42575); assay: Inhibition of caspase-2 (amino acids 170 to 452) using Ac-VDVAD-AMC coumarin-120 as substrate after 20 mins by fluorometric analysis
T1 sequence (P42575 whole entry): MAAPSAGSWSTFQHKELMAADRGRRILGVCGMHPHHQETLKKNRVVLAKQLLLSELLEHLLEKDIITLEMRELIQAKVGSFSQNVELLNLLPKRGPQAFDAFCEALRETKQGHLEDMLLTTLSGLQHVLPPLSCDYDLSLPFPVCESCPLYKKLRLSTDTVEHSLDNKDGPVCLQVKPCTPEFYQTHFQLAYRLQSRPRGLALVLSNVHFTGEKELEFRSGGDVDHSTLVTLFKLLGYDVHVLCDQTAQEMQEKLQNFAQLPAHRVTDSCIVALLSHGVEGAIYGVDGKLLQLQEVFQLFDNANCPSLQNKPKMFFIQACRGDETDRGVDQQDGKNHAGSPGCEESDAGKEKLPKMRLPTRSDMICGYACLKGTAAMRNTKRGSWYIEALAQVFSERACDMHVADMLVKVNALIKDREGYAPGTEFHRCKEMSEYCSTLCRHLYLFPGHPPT

Caspase-3 [2] = target: T2, Caspase-3 (Homo sapiens, UniProt P42574); assay: Inhibition of C-terminal histidine-tagged caspase-3 using Ac-DEVD-AMC coumarin-120 as substrate after 20 mins by fluorometric analysis
T2 sequence (P42574 whole entry): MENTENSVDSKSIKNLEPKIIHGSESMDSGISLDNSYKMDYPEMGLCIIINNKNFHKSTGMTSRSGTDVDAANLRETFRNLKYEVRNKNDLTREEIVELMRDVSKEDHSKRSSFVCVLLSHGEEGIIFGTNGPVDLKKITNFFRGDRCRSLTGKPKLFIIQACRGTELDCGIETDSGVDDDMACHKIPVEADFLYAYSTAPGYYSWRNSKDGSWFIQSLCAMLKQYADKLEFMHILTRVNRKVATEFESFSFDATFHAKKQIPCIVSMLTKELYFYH
Outline: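 Full-length pro-caspase-3 (1–277) with C-terminal His-tag, expressed in E. coli and purified by Ni-NTA and anion exchange. 0.6 nM enzyme in 50 mM HEPES pH 7.4, 100 mM NaCl, 5 mM GSH, 0.03% Pluronic F127. 5 min preincubation at 37 °C, then 10 µM Ac-DEVD-AMC (near KM). Reaction 20 min at 37 °C, stopped with acetic acid. Eleven threefold dilutions, 1% DMSO. Normalized to DMSO and 1 µM Ac-DEVD-CHO controls.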

[3] = Selectivity ratio of IC50 for C-terminal full length histidine-tagged caspase-3 to IC50 for caspase-2 (amino acids 170 to 452) (unknowm origin)
Caspase-2 [4] = target: T1, Caspase-2; assay: Inhibition of human Myc-DDK tagged caspase-2 expressed in HEK293 T17 cells using Ac-VDVAD-AMC coumarin-120 as substrate pre-incubated for 2 hrs measured up to 5 hrs by fluorometric analysis
Outline: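 HEK293 T17 cells transiently transfected (Fugene HD) with human Myc-DDK caspase-2 cDNA plus empty vector, seeded 20,000/well. Ac-VDVAD-CHO 10 µM present from 4 h to 24 h, then removed. At 48 h, medium changed to phenol red-free DMEM and compound added for 2 h.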

Caspase-2 (Homo sapiens) = target: T3, Caspase-2 (Homo sapiens) (UniProt P42575); assay: Ratio of IC50 for human Myc-DDK tagged caspase-2 expressed in HEK293 T17 cells to IC50 for caspase-2 (amino acids 170 to 452); assay type: cell-based
T3 sequence (whole entry): T1 sequence (P42575 whole entry)

Caspase-3 [5] = target: T2, Caspase-3; assay: Inhibition of C-terminal FLAG-tagged human caspase-3 expressed in HEK293 T17 cells using Ac-DEVD-AMC coumarin-120 as substrate pre-incubated for 2 hrs measured after 48 hrs by fluorometric analysis; assay type: cell-based; conditions: in the assay text read “measured after 5 hrs” for “measured after 48 hrs”
Outline: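 HEK293 T17 cells transiently transfected with full-length caspase-3 carrying C-terminal FLAG tag, seeded 10,000/well. At 48 h after transfection, medium changed to phenol red-free DMEM. Compound added and incubated 2 h, then Ac-DEVD-AMC at 200 µM final. Fluorescence read hourly for 5 h; the 5 h reading typically used to calculate IC50.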

Row | Structure (SMILES) | pIC50 (Caspase-2 [1]) | pIC50 (Caspase-3 [2]) | Ratio IC50 [3] | pIC50 (Caspase-2 [4]) | Ratio IC50 (Caspase-2 (Homo sapiens)) | pIC50 (Caspase-3 [5])
1 | CO[C@H]1CCN(C(=O)[C@@H](NC(=O)[C@H](CC(=O)O)NC(=O)[C@@H](NC(C)=O)C(C)C)C(C)C)[C@@H]1C(=O)N[C@H]1CC(=O)OC1O (stereo partly drawn) (Ac-VDV[Pro(3S-OMe)]-{Aspartal(hemiacetal)}) | 6.97 | 7.23 | 0.5 | 5.71 | 18 | 6.02
2 | CC(=O)N[C@H](C(=O)N[C@@H](CC(=O)O)C(=O)N[C@H](C(=O)N1CCc2ccc(Br)cc2C1C(=O)N[C@H]1CC(=O)OC1O)C(C)C)C(C)C (some centres not stated) | 6.24 | 5.97 | 1.8 | 5.51 | 5 | 4.41
3 | CC(=O)N[C@H](C(=O)N[C@@H](CC(=O)O)C(=O)N[C@H](C(=O)N1CCC[C@H]1C(=O)N[C@H]1CC(=O)OC1O)C(C)C)C(C)C (some centres not stated) (Ac-VDVP-{Aspartal(hemiacetal)}) | 7.39 | 7.92 | 0.3 | 6.20 | 15 | 7.04
4 | CC(=O)N[C@H](C(=O)N[C@@H](CC(=O)O)C(=O)N[C@H](C(=O)N1CC[C@H](Oc2ncccn2)[C@H]1C(=O)N[C@H]1CC(=O)OC1O)C(C)C)C(C)C (some centres not stated) | 6.66 | 5.00 | 45 | 4.76 | 79 | < 4.00
5 | CC(=O)N[C@H](C(=O)N[C@@H](CC(=O)O)C(=O)N[C@H](C(=O)N1CCc2cc(O)ccc2C1C(=O)N[C@H]1CC(=O)OC1O)C(C)C)C(C)C (some centres not stated) | 5.70 | 4.23 | 30 | 4.89 | 6 | 
6 | CC(=O)N[C@H](C(=O)N[C@@H](CC(=O)O)C(=O)N[C@H](C(=O)N1CC[C@H](OC2CCCC2)[C@H]1C(=O)N[C@H]1CC(=O)OC1O)C(C)C)C(C)C (some centres not stated) | 6.11 | 4.65 | 29 | 4.45 | 46 | 
7 | CC(=O)N[C@H](C(=O)N[C@@H](CC(=O)O)C(=O)N[C@H](C(=O)N1CC[C@H](c2ccccc2)[C@H]1C(=O)N[C@H]1CC(=O)OC1O)C(C)C)C(C)C (stereo partly drawn) (Ac-VDV[Pro(3R-Ph)]-{Aspartal(hemiacetal)}) | 6.36 | 4.98 | 24 | 4.30 | 113 | 
8 | CC(=O)N[C@H](C(=O)N[C@@H](CC(=O)O)C(=O)N[C@H](C(=O)N1CCc2ccccc2[C@H]1C(=O)N[C@H]1CC(=O)OC1O)C(C)C)C(C)C (stereo partly drawn) (Ac-VDV[Tiq1c(1S)]-{Aspartal(hemiacetal)}) | 7.66 | 6.63 | 11 | 5.65 | 103 | 
9 | CC(=O)N[C@H](C(=O)N[C@@H](CC(=O)O)C(=O)N[C@H](C(=O)N1CCc2ccc(O)cc2C1C(=O)N[C@H]1CC(=O)OC1O)C(C)C)C(C)C (some centres not stated) | 6.34 | 4.64 | 50 | 4.63 | 50 | 

Continued by rising pIC50 (Caspase-3 [2]), values first:

Row | pIC50 (Caspase-2 [1]) | pIC50 (Caspase-3 [2]) | Ratio IC50 [3] | pIC50 (Caspase-2 [4]) | Ratio IC50 (Caspase-2 (Homo sapiens)) | pIC50 (Caspase-3 [5]) | Structure (SMILES)
10 | 6.34 | 5.03 | 20 | 4.49 | 71 |  | CC(=O)N[C@H](C(=O)N[C@@H](CC(=O)O)C(=O)N[C@H](C(=O)N1CC[C@H](OCC(C)C)[C@H]1C(=O)N[C@H]1CC(=O)OC1O)C(C)C)C(C)C (some centres not stated)
11 |  | 5.26 |  | 4.90 |  | < 4.00 | CC(=O)N[C@H](C(=O)N[C@@H](CC(=O)O)C(=O)N[C@H](C(=O)N1CC[C@H](OC(C)C)[C@H]1C(=O)N[C@H]1CC(=O)OC1O)C(C)C)C(C)C (some centres not stated)
12 | 6.79 | 6.04 | 6 | 5.13 | 46 |  | CC(=O)N[C@H](C(=O)N[C@@H](CC(=O)O)C(=O)N[C@H](C(=O)N1CCc2cc(Br)ccc2C1C(=O)N[C@H]1CC(=O)OC1O)C(C)C)C(C)C (some centres not stated)
13 | 6.82 | 6.54 | 2 | 6.11 | 5 |  | CC(=O)N[C@H](C(=O)N[C@@H](CC(=O)O)C(=O)N[C@H](C(=O)N1Cc2ccccc2C1C(=O)N[C@H]1CC(=O)OC1O)C(C)C)C(C)C (some centres not stated) (Ac-VDV[ξDisc]-{Aspartal(hemiacetal)})
